Measurements of several laboratories.
Lines come from different studies, so protocols differ. pEC50, pIC50: −log10 of the molar value.

| Compound | cell line | assay | conditions | endpoint | value |
| --- | --- | --- | --- | --- | --- |
| CCc1cccc(CN2CCc3cc(O)c(OC)cc3C2)c1 | DU-145 | cell growth or viability, WST-1 | 96 h | GI50 | > 100 µM |
| Cn1cc(C(c2ccc(C(=O)O)cc2)c2cn(C)c3ccccc23)c2ccccc21 | LNCaP | cell growth or viability, MTT | 100 µM, 48 h | inhibition | 95% |
| C[C@@H](NC(=O)[C@H](CCCCNC(=O)C(F)(F)F)NS(C)(=O)=O)C(=O)N[C@@H](CCCNC(=N)N)C(N)=O | Jurkat | cell growth or viability, MTT | 72 h | pEC50 | 4.55 to 4.67 |
| COc1ccc2c(N(C)c3ccc(/C(C)=N/OCCN)cc3)c3c(Cl)coc3nc2c1 | LNCaP | cell migration | 1 µM, 24 h | inhibition | 70% |
| CC(C)n1cc(C(c2ccc(/C=C/C(=O)O)s2)c2cn(C(C)C)c3ccccc23)c2ccccc21 | DU-145 | cell growth or viability, MTT | 100 µM, 48 h | inhibition | 94% |
| COc1cc(Nc2nccc(-c3cnn4nc(OC)ccc34)n2)cc(C(F)(F)F)c1 | LOU-NH91 | cell growth or viability, ATP luminescence |  | pIC50 | 6.72 |
| COc1cc2c(cc1O)CCN(Cc1cccc(OC(F)(F)F)c1)C2 | DU-145 | cell growth or viability, WST-1 | 96 h | GI50 | 55 µM |
| COc1cccc(Oc2ccccc2NC(=O)CNC(=O)c2cccc3ccccc23)c1 | SF-295 | cell growth or viability, SRB | 48 h | GI50 | 0.112 µM |
| COc1cc2c(cc1OS(N)(=O)=O)CCN(Cc1cccc(C)c1)C2 | DU-145 | cell growth or viability, WST-1 | 96 h | GI50 | 41.7 µM |
| O=C(O)c1ccc(C(c2c[nH]c3ccccc23)c2c[nH]c3ccccc23)cc1 | LNCaP | cell growth or viability, MTT | 100 µM, 48 h | inhibition | 100% |
| COc1cc2c(cc1OS(N)(=O)=O)CCN(S(=O)(=O)c1ccccc1OC)C2 | DU-145 | cell growth or viability, WST-1 | 96 h | GI50 | > 100 µM |
| FC(F)(F)c1ccc(C(c2c[nH]c3ccccc23)c2c[nH]c3ccccc23)cc1 | DU-145 | cell growth or viability, MTT | 100 µM, 48 h | inhibition | 95% |
| COc1ccc(-c2ccc(-c3ccc(C(=N)N)nc3)s2)cc1Cl | BT-549 | cell growth or viability, SRB |  | GI50 | 1.72 µM |
| O=C(O)/C=C/c1ccc(C(c2c[nH]c3ccccc23)c2c[nH]c3ccccc23)s1 | DU-145 | cell growth or viability, MTT | 100 µM, 48 h | inhibition | 55% |
| CC(C)C[C@H](NC(=O)[C@H](Cc1ccccc1)NC(=O)c1cnccn1)B(O)O | LN-229 | cell growth or viability, ATP luminescence |  | pIC50 | 8.10 |
